Screening results as filed in PubChem.
Compounds with a hit are over-represented: about 3% of the library has one in this group of screens.
SENP1 inh = inhibitors of human SENP1 SUMO protease catalytic domain. recombinant SENP1 catalytic domain, CyPet-SUMO1-YPet FRET cleavage. inhibition, % at 10 µM. Q9P0U3. hit rate 0.21% among 360,000;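 active = inhibition at least 30% at 10 µM, raw YFP signal under a set limit, fluorescence ratio 0.5 to 1.5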
Target sequence (Q9P0U3 419-644 limits assumed): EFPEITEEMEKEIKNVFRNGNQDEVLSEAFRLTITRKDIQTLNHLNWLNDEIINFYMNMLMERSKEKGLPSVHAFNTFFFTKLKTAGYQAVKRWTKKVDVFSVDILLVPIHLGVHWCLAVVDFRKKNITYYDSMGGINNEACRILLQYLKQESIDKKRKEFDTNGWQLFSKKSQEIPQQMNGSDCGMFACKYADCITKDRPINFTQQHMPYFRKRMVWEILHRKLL
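Test system: human SENP1 catalytic domain; medium: Tris pH 8 buffer plus EDTA, NaCl, BME, BSA, NP40, catalase; incubation: 50 min reaction at room temperature; technique: FRET, CFP and YFP emission; controls: no-enzyme low control and enzyme-plus-DMSO high control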
Granule exo inh = blocks lytic granule exocytosis; TALL-104 LAMP-1 surface exposure, flow cytometry; cells stimulated with thapsigargin and PMA; inhibition, % at 10 µM; hit rate 0.66% among 360,000;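 active = inhibition above about 55%, limit read from the data; inconclusive = no clear call, values can overlap the other calls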
Myeloid diff 2 = myeloid differentiation induction. ER-HoxA9 myeloid progenitors, lysozyme-GFP differentiation, flow cytometry. calls only at 10 µM. hit rate 1% among 360,000;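 active = normalized GFP-positive differentiation at or above the plate's own cutoff, the solvent-only control mean plus 3 SD; inconclusive = no clear call, values can overlap the other calls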;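 also: cells exposed to compound for four days before flow analysis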
Pemphigus Ab inh = blocks pemphigus antibody binding to human desmoglein-3. DSG3-coupled beads, scFv-anti-DSG3-GFP binding, flow cytometry; active compounds read low. AID 588358. P32926. hit rate 0.48% among 310,000. binding (percent of control), % at 10 µM;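 active = binding more than 3 SD below its plate's average and above zero; inconclusive = below that plate limit but binding exactly zero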;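 also: hits lower antibody fragment binding to DSG3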
H9c2 protect = myocardial damage modulation in H9c2 cells | H9c2 cardiomyocytes, H2O2 injury protection, ATPLite, 2 h | protection from H2O2 cell death, % at 20 µM | AID 588492 | hit rate 0.63% among 360,000;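 active = compounds giving at least 50% protection of heart cells from peroxide-induced death in the single-dose screen, raw or plate-pattern-corrected value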
HNF4A DNA FP = change in binding of human HNF4 alpha to DNA; P41235; HNF4a-FITC DNA binding, fluorescence polarization, 1 h; activity change, % at 10 µM; hit rate 0.3% among 360,000; AID 1224865; in the data active = activity change above about 30%, passing the limit was not always enough
Of the large screens only hits and unclear results are named; the others gave an inactive call.

COc1ccc(Oc2cc(F)nc(N)n2)cc1	none
O=C(Nc1nc(-c2ccccc2)c(-c2ccccc2)s1)c1ccc(S(=O)(=O)N2CCCC2)cc1	Pemphigus Ab inh 82
COc1ccccc1/C=C(/NC(=O)c1ccc(Cl)cc1Cl)C(=O)O	none
CCn1nc(C(=O)NNS(=O)(=O)c2ccc(C)cc2)c2ccccc2c1=O	none
Cc1ccc(S(=O)(=O)c2nc(-c3ccccc3)oc2SCC(=O)NCC2CCCO2)cc1 (centres undefined)	none (no result: Pemphigus Ab inh)
COc1ccc(Cc2nnc(N/N=C/c3ccc(N(C)C)cc3)[nH]c2=O)cc1OC	Pemphigus Ab inh 77
CCOC(=O)C1=C(COC(=O)/C=C/c2cccc(OC)c2)NC(=O)NC1C (centres undefined)	Myeloid diff 2 inconclusive
CCN(CC(=O)Nc1cc(Cl)ccc1C)C(=O)CCc1nc2ccccc2c(=O)[nH]1	Myeloid diff 2 inconclusive, H9c2 protect 69
Cc1cc(=O)[nH]c(SCC(=O)Nc2ccc3c(c2)CCC3)c1C#N	none (no result: Pemphigus Ab inh)
Cc1cc(CN2CCC(n3nccc3NC(=O)c3ccccc3Cl)CC2)cc(C)c1O	none
c1ccc2ncccc2c1	Pemphigus Ab inh 77
CCOC(=O)CSc1nnc(CSc2nc3ccccc3c(=O)[nH]2)n1-c1ccccc1	H9c2 protect 51
CC(C)=CCC/C(C)=C/CNC(=O)CC1C[C@H](C(=O)N2CCOCC2)[C@@]2(C)c3[nH]c4ccccc4c3CCN2C1=O (some centres undefined)	none
CCCN1CCN(CCCNC(=O)c2ccc(NC(=O)C3=C(C)OCCS3)cc2)CC1	none
O=C(CN1C(=O)NC2(CCc3ccccc32)C1=O)Nc1ccccc1C(F)(F)F (centres undefined)	none
CCOc1cc(N2CCOCC2)c(OCC)cc1NC(=O)c1ccc(OC(C)C)cc1	none
COc1ccc(C(=O)Nc2ccccc2C(=O)N/N=C/c2ccccn2)cc1OC	Myeloid diff 2 active
COc1ccccc1OCCn1cc(C#N)c2ccccc21	none
CCc1ccc(OCC(=O)N/N=C(\C)c2ccc(O)cc2O)cc1	Myeloid diff 2 active
CCOC(=O)c1c(NC(=O)COC(=O)c2ccc(O)cc2)sc(C(=O)N(C)C)c1C	H9c2 protect 63
CC(=O)c1c(C)[nH]c(C(=O)OCc2nc3ccsc3c(=O)[nH]2)c1C	Pemphigus Ab inh inconclusive
Cc1c(S(=O)(=O)c2ccccn2)c(N)n(Cc2ccccc2Cl)c1C	Myeloid diff 2 active
C[C@H](CO)N1C[C@H](C)[C@@H](CN(C)C(=O)Nc2ccc(C(F)(F)F)cc2)Oc2ccc(NS(=O)(=O)c3cn(C)cn3)cc2C1=O	Myeloid diff 2 active
Cc1ccc2cc(C3C(C#N)=C(N)Oc4c3ccc3cccnc43)c(=O)[nH]c2c1 (centres undefined)	Myeloid diff 2 inconclusive, H9c2 protect 70
COc1ccc(-n2c(=O)c(CCC(=O)N3CCN(c4cccc(OC)c4)CC3)nc3ccccc32)cc1	none
CC(C)(C)NS(=O)(=O)c1ccc(NC(=S)NC(=O)C2CCC2)cc1	none (no result: Pemphigus Ab inh)
Cc1cccc2cc(-c3ccccc3)c(-c3ccccc3)c[n+]12	none
CNC(=S)N/N=C/c1c2ccccc2c(Cl)c2ccccc12	Granule exo inh 56.5
NC1=NC2(CCCCC2)N(c2cccc(Cl)c2)C(N)=N1	Myeloid diff 2 active
CCN(CC)N=Nc1ccc(S(=O)(=O)Nc2nc(C)cc(C)n2)cc1	none
COc1ccc(C2C(C(=O)c3ccco3)=C(O)C(=O)N2CCCn2ccnc2)c(OC)c1 (centres undefined)	none
Cc1ccc2nc(SCC(=O)c3c[nH]c4ccccc34)[nH]c2c1	Myeloid diff 2 active
COc1ccc2c(c1OC)C(=O)N1C2SC(C)(C)[C@H]1C(=O)NC(C)C (some centres undefined)	none
O=c1c2c3nc4ccccc4nc3n(-c3ccc4c(c3)OCCO4)c2ncn1C1CCCC1	Pemphigus Ab inh 66.5
C(C#CCCCCCCCCC[n+]1ccccc1)#CCCCCCCCCC[n+]1ccccc1	Myeloid diff 2 inconclusive, Pemphigus Ab inh inconclusive, HNF4A DNA FP 77
Nc1ccc2nc(CCCCCCc3nc4ccc(N)cc4[nH]3)[nH]c2c1	Pemphigus Ab inh 65
CCOC(=O)c1[nH]c2ccccc2c1NC(=O)c1ccc2c(c1)OCO2	Pemphigus Ab inh -8.4
COc1ccccc1C(=O)NC(=O)CSc1nncn1C	none
COc1cccc(/C=C/C(=O)Nc2ccc3c(c2)OCCO3)c1OC	none
CCCCn1c2nc3ccccc3nc2c2c(=O)n(CCC(C)C)cnc21	none
O=c1c[n+]([O-])c2ccccc2n1OCc1ccccn1	Myeloid diff 2 active (no result: Pemphigus Ab inh)
Cc1cc(C(=O)N/N=C/c2cc(Br)cc(Br)c2OC(=O)c2cccc(F)c2)n[nH]1	H9c2 protect 83
O=C(N/N=C/c1ccc(F)cc1)c1cc(-c2ccc3c(c2)OCO3)n[nH]1	none
CN1CCN(c2ccc(NC(=S)NC(=O)/C=C/c3ccco3)cc2)CC1	Granule exo inh 56.7
O=C(CN1CCN(C(=O)C2CCCO2)CC1)Nc1ccc(Br)cc1 (centres undefined)	none
C=C(C)C(=O)Nc1cccc(C2=NOC3(C2)C[C@@H](C(N)=O)N(C(=O)/C(C)=C/C)C3)c1 (some centres undefined)	Pemphigus Ab inh 89.1
O=C(CCn1c(=S)oc2ccccc21)NCCC1=CCCCC1	none
CC(=O)c1cccc(OC(=O)Oc2cccc(C(C)=O)c2)c1	none (no result: Pemphigus Ab inh)
O=C(CNC(=O)c1nc[nH]c1C(=O)NCc1ccccc1)OCc1ccccc1	H9c2 protect 103
CCCCNC(=O)Nc1nc2ccc(CC)cc2s1	Pemphigus Ab inh 107
Nc1ccc2nc(CCCCCCCCc3nc4ccc(N)cc4[nH]3)[nH]c2c1	none
O=c1cc(CSc2nc3ccccc3c(=O)[nH]2)c2ccc(O)cc2o1	H9c2 protect 94
COc1cccc(CNCc2ccccc2Br)c1OC	none
COc1ccccc1NS(=O)(=O)c1cc(NC(=O)c2cccs2)ccc1N1CCCC1	none
O=C(COC(=O)/C=C/c1ccc(F)cc1)Nc1cc(C(F)(F)F)ccc1N1CCOCC1	none
Cc1ccc(NC(=O)c2c3c(nc4ccccc24)CCC3)cc1S(=O)(=O)N(C)C	Pemphigus Ab inh 45
CCOC(=O)C(C)Oc1ccc(C2NC(=O)NC(C)=C2C(C)=O)cc1Br (centres undefined)	H9c2 protect 55
Cc1onc(-c2c(Cl)cccc2Cl)c1C(=O)c1c[nH]c(C(=O)NCC2CCCO2)c1 (centres undefined)	none (no result: Pemphigus Ab inh)
CCN(CC)S(=O)(=O)c1ccc(N2CCCC2)c(NC(=O)Cc2ccc(OC)cc2)c1	none
COc1ccc(-c2c(C#Cc3ccsc3)c3cc(-c4ccc5[nH]ccc5c4)ccc3n2C)cc1	Myeloid diff 2 active
Cc1ccc(/C=C2\SC(=S)N(CC3CCCO3)C2=O)o1 (centres undefined)	none (no result: Pemphigus Ab inh)
Cc1cc(O)c(-c2cc(C(=O)NCc3ccc4c(c3)OCO4)[nH]n2)cc1C	Myeloid diff 2 active, Pemphigus Ab inh 82.3
